# From ChEMBL document CHEMBL2424551, “Synthesis, in vitro evaluation and molecular modelling of naphthalimide analogue as anticancer agents” (2013)
# What was measured:
# Type in all cases: functional
# [1] = tested on: OVCAR-3; assay: Growth inhibition of human OVCAR3 cells at 10 uM after 48 hrs by SRB assay; conditions: OVCAR-3, 48 h, read-out: GI
# Outline: (§1)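 Cells grown in RPMI 1640 with 5% FBS and 2 mM L-glutamine, plated at 5000–40,000 cells/well by doubling time and preincubated 24 h (37 °C, 5% CO2); a time-zero plate is TCA-fixed. Single dose added, then 48 h incubation. Fixed with cold TCA, stained with 0.4% SRB, dye solubilized in 10 mM Tris base, absorbance at 515 nm; percent growth vs time-zero and untreated control.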
# [2] = tested on: KM12; assay: Growth inhibition of human KM12 cells at 10 uM after 48 hrs by SRB assay; conditions: KM12, 48 h, read-out: GI; outline: as §1
# [3] = tested on: OVCAR-4; assay: Growth inhibition of human OVCAR4 cells at 10 uM after 48 hrs by SRB assay; conditions: OVCAR-4, 48 h, read-out: GI; outline: as §1
# [4] = tested on: NCI-H522; assay: Growth inhibition of human NCI-H522 cells at 10 uM after 48 hrs by SRB assay; conditions: NCI-H522, 48 h, read-out: GI; outline: as §1
# [5] = tested on: PC-3; assay: Growth inhibition of human PC3 cells at 10 uM after 48 hrs by SRB assay; conditions: PC-3, 48 h, read-out: GI; outline: as §1
# [6] = tested on: A498; assay: Growth inhibition of human A498 cells at 10 uM after 48 hrs by SRB assay; conditions: A498, 48 h, read-out: GI; outline: as §1
# [7] = tested on: M14; assay: Growth inhibition of human M14 cells at 10 uM after 48 hrs by SRB assay; conditions: M14, 48 h, read-out: GI; outline: as §1
# [8] = tested on: OVCAR-8; assay: Growth inhibition of human OVCAR8 cells at 10 uM after 48 hrs by SRB assay; conditions: OVCAR-8, 48 h, read-out: GI; outline: as §1
# [9] = tested on: SK-OV-3; assay: Growth inhibition of human SKOV3 cells at 10 uM after 48 hrs by SRB assay; conditions: SK-OV-3, 48 h, read-out: GI
# Outline: (§2)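 NCI 60-cell-line screen with a single 10 µM dose. Cells are grown in RPMI 1640 with 5% FBS and 2 mM L-glutamine, plated at 5000–40,000 cells/well according to doubling time, and preincubated 24 h at 37 °C, 5% CO2; time-zero plates are TCA-fixed at that point. Drug exposure is 48 h. Adherent cells are fixed with cold TCA, stained with 0.4% SRB in 1% acetic acid and read at 515 nm. Percent growth is calculated relative to time-zero and untreated controls and reported as GI%.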
# [10] = tested on: OVCAR-5; assay: Growth inhibition of human OVCAR5 cells at 10 uM after 48 hrs by SRB assay; conditions: OVCAR-5, 48 h, read-out: GI; outline: as §1
# [11] = tested on: CCRF-CEM; assay: Growth inhibition of human CCRF-CEM cells at 10 uM after 48 hrs by SRB assay; conditions: read-out: GI; outline: as §1
# [12] = tested on: SF-268; assay: Growth inhibition of human SF268 cells at 10 uM after 48 hrs by SRB assay; conditions: SF-268, 48 h, read-out: GI; outline: as §1
# [13] = tested on: LOX IMVI; assay: Growth inhibition of human LOXIMVI cells at 10 uM after 48 hrs by SRB assay; conditions: read-out: GI; outline: as §1
# [14] = tested on: HT-29; assay: Growth inhibition of human HT-29 cells at 10 uM after 48 hrs by SRB assay; conditions: HT-29, 48 h, read-out: GI; outline: as §1
# [15] = Growth inhibition of human HCC2998 cells at 10 uM after 48 hrs by SRB assay; conditions: HCC 2998, 48 h, read-out: GI; outline: as §1
# [16] = tested on: BT-549; assay: Growth inhibition of human BT549 cells at 10 uM after 48 hrs by SRB assay; conditions: BT-549, 48 h, read-out: GI; outline: as §1
# [17] = tested on: RPMI-8226; assay: Growth inhibition of human RPMI8226 cells at 10 uM after 48 hrs by SRB assay; conditions: RPMI-8226, 48 h, read-out: GI; outline: as §1
# [18] = tested on: Hs-578T; assay: Growth inhibition of human Hs578T cells at 10 uM after 48 hrs by SRB assay; conditions: read-out: GI; outline: as §1
# [19] = tested on: MOLT-4; assay: Growth inhibition of human MOLT4 cells at 10 uM after 48 hrs by SRB assay; conditions: MOLT-4, 48 h, read-out: GI; outline: as §1
# [20] = tested on: HL-60(TB); assay: Growth inhibition of human HL-60(TB) cells at 10 uM after 48 hrs by SRB assay; conditions: HL-60, 48 h, read-out: GI
# Outline: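 Single-concentration pass across the 60-line panel in RPMI 1640 with 5% FBS. Cells preincubated 24 h, then exposed 48 h at 37 °C, 5% CO2. Read by SRB staining with absorbance at 515 nm. Percent growth is taken relative to time-zero and untreated controls and reported as percent growth inhibition (GI %).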
# [21] = Growth inhibition of human NCI-ADR-RES cells at 10 uM after 48 hrs by SRB assay; conditions: read-out: GI; outline: as §1
# [22] = tested on: SR; assay: Growth inhibition of human SR cells at 10 uM after 48 hrs by SRB assay; conditions: read-out: GI; outline: as §2
# [23] = tested on: NCI-H460; assay: Growth inhibition of human NCI-H460 cells at 10 uM after 48 hrs by SRB assay; conditions: NCI-H460, 48 h, read-out: GI; outline: as §1
# [24] = tested on: ACHN; assay: Growth inhibition of human ACHN cells at 10 uM after 48 hrs by SRB assay; conditions: read-out: GI; outline: as §1
# [25] = tested on: HCT-116; assay: Growth inhibition of human HCT116 cells at 10 uM after 48 hrs by SRB assay; conditions: HCT-116, 48 h, read-out: GI; outline: as §1
# [26] = tested on: SF-539; assay: Growth inhibition of human SF539 cells at 10 uM after 48 hrs by SRB assay; conditions: SF-539, 48 h, read-out: GI; outline: as §1
# [27] = tested on: NCI-H322M; assay: Growth inhibition of human NCI-H322M cells at 10 uM after 48 hrs by SRB assay; conditions: read-out: GI; outline: as §1
# [28] = tested on: MDA-MB-435; assay: Growth inhibition of human MDA-MB-435 cells at 10 uM after 48 hrs by SRB assay; conditions: MDA-MB-435, 48 h, read-out: GI; outline: as §1
# [29] = tested on: UO-31; assay: Growth inhibition of human UO31 cells at 10 uM after 48 hrs by SRB assay; conditions: UO-31, 48 h, read-out: GI; outline: as §2
# [30] = tested on: NCI-H226; assay: Growth inhibition of human NCI-H226 cells at 10 uM after 48 hrs by SRB assay; conditions: NCI-H226, 48 h, read-out: GI; outline: as §1
# [31] = tested on: UACC-62; assay: Growth inhibition of human UACC62 cells at 10 uM after 48 hrs by SRB assay; conditions: UACC-62, 48 h, read-out: GI; outline: as §2
SMILES,inhibition of growth at 10 µM [1] [%],inhibition of growth at 10 µM [2] [%],inhibition of growth at 10 µM [3] [%],inhibition of growth at 10 µM [4] [%],inhibition of growth at 10 µM [5] [%],inhibition of growth at 10 µM [6] [%],inhibition of growth at 10 µM [7] [%],inhibition of growth at 10 µM [8] [%],inhibition of growth at 10 µM [9] [%],inhibition of growth at 10 µM [10] [%],inhibition of growth at 10 µM [11] [%],inhibition of growth at 10 µM [12] [%],inhibition of growth at 10 µM [13] [%],inhibition of growth at 10 µM [14] [%],inhibition of growth at 10 µM [15] [%],inhibition of growth at 10 µM [16] [%],inhibition of growth at 10 µM [17] [%],inhibition of growth at 10 µM [18] [%],inhibition of growth at 10 µM [19] [%],inhibition of growth at 10 µM [20] [%],also measured
O=c1c2cccc3c(Nc4ccccn4)ccc(c32)c2nc3ccccc3n12,30,25.2,30.9,43.4,36,< 20,< 20,24.6,< 20,< 20,48.2,< 20,30.4,35.4,31.5,< 20,51,< 20,38.2,37.7,inhibition of growth at 10 µM [21]: 25.4%; inhibition of growth at 10 µM [22]: 29.8%; inhibition of growth at 10 µM [23]: 47.3%; inhibition of growth at 10 µM [24]: 23.9%; inhibition of growth at 10 µM [25]: 35%; inhibition of growth at 10 µM [26]: < 20%; inhibition of growth at 10 µM [27]: 25.5%; inhibition of growth at 10 µM [28]: < 20%; inhibition of growth at 10 µM [29]: 53.5%; inhibition of growth at 10 µM [30]: 30.4%; inhibition of growth at 10 µM [31]: 35.7%
O=c1c2cccc3c(Nc4c(F)cccc4F)ccc(c32)c2nc3ccccc3n12,< 20,21.1,< 20,< 20,< 20,< 20,< 20,< 20,< 20,< 20,27.5,< 20,< 20,< 20,27.3,< 20,24.6,< 20,25.9,< 20,inhibition of growth at 10 µM [21]: < 20%; inhibition of growth at 10 µM [22]: 78.5%; inhibition of growth at 10 µM [23]: 27.3%; inhibition of growth at 10 µM [24]: < 20%; inhibition of growth at 10 µM [25]: < 20%; inhibition of growth at 10 µM [26]: < 20%; inhibition of growth at 10 µM [27]: < 20%; inhibition of growth at 10 µM [28]: < 20%; inhibition of growth at 10 µM [29]: 49.4%; inhibition of growth at 10 µM [30]: 24.9%; inhibition of growth at 10 µM [31]: < 20%
